The values below come from ChEMBL document CHEMBL1158565, “Antagonism of 4-substituted 1,4-dihydropyridine-3,5-dicarboxylates toward voltage-dependent L-type Ca2+ channels Ca V 1.3 and Ca V 1.2” (Bioorg Med Chem, 2010).

A word on the pIC50: it is −log10 of the IC50, conventionally taken in molar units.

Test [1] concerns the target Voltage-dependent L-type calcium channel subunit alpha-1D (Rattus norvegicus, UniProt P27732). Briefly: Antagonist activity at rat Cav1.3 expressed in HEK293 cells assessed as inhibition of voltage pulse-induced calcium current by FLIPR calcium 4 assay. Format: functional, cell-based. In a few lines: (§1)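 HEK293 lines stably expressing Cavβ3 and Cavα2δ-1 plus Cav1.2 α1C (rabbit) or Cav1.3 α1D (rat) were selected with zeocin/hygromycin. Calcium signals were read by FLIPR with Calcium 4 dye. IC50 came from 11-point dose-response curves. Signal percentage error (SD/mean) was 6.4% for Cav1.2 and 4.1% for Cav1.3 cells.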

For test [2], the target named is Voltage-dependent L-type calcium channel subunit alpha-1C (Oryctolagus cuniculus, UniProt P15381). Description: Antagonist activity at rabbit Cav1.2 expressed in HEK293 cells assessed as inhibition of voltage pulse-induced calcium current by FLIPR calcium 4 assay. Format: functional, cell-based. In a few lines:
as §1

Molecules are shown by their SMILES. pIC50: −log10 of the molar value.

Voltage-dependent L-type calcium channel subunit alpha-1D, sequence (P27732 whole entry): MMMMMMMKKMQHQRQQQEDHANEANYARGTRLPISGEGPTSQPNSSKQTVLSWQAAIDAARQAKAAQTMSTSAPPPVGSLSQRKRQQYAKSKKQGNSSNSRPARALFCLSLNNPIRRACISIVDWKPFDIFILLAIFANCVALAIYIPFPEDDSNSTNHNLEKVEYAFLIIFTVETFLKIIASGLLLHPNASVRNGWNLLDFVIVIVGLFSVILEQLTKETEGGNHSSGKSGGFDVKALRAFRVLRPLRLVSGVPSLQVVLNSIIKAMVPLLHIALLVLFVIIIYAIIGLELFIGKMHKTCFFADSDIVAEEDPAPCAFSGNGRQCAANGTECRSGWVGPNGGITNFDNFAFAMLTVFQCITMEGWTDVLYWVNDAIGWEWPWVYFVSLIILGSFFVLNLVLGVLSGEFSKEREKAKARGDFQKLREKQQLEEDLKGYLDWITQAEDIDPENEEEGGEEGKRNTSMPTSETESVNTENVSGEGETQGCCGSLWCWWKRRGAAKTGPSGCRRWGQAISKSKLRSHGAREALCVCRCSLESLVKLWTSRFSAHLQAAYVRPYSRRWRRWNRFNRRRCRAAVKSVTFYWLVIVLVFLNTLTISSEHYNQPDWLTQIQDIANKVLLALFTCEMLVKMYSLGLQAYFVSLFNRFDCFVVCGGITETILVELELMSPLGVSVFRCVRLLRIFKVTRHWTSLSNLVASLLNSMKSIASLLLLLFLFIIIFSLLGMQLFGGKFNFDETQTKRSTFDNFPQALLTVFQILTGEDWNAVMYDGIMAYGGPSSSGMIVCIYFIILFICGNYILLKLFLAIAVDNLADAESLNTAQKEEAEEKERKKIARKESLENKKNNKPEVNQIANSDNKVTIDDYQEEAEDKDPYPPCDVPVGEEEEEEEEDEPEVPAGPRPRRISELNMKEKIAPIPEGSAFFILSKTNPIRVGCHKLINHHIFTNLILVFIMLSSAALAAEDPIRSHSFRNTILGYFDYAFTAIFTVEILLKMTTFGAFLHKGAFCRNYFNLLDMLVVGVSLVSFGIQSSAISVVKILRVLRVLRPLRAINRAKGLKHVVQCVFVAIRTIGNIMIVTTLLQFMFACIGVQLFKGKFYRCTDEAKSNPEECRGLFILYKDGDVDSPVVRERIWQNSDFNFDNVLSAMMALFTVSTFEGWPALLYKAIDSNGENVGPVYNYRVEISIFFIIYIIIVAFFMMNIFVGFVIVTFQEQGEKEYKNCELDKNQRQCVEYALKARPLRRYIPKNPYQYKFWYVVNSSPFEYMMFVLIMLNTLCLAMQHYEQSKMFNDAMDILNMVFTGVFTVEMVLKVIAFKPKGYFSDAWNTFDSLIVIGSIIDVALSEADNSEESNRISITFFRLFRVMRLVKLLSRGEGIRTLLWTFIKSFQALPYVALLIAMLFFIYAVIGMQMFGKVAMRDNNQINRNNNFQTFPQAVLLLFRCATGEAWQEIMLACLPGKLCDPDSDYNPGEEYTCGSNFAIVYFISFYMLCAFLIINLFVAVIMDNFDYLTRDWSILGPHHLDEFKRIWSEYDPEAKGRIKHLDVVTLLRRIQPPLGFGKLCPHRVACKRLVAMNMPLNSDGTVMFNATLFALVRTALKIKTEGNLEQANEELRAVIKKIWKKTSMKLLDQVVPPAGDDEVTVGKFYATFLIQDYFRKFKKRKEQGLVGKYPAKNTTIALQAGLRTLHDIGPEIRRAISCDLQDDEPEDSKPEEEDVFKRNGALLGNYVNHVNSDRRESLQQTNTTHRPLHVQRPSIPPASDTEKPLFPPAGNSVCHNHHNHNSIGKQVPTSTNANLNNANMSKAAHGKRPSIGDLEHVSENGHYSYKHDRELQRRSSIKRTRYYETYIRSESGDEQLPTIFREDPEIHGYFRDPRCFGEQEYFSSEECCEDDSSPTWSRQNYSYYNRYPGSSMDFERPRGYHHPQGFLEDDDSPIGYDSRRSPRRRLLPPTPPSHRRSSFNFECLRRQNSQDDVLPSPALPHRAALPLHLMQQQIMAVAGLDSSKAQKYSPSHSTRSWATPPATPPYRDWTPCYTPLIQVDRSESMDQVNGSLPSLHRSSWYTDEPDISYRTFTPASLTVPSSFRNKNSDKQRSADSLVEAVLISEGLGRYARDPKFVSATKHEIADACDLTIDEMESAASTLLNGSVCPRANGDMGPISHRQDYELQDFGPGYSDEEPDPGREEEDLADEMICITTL
Voltage-dependent L-type calcium channel subunit alpha-1C, sequence (P15381 whole entry): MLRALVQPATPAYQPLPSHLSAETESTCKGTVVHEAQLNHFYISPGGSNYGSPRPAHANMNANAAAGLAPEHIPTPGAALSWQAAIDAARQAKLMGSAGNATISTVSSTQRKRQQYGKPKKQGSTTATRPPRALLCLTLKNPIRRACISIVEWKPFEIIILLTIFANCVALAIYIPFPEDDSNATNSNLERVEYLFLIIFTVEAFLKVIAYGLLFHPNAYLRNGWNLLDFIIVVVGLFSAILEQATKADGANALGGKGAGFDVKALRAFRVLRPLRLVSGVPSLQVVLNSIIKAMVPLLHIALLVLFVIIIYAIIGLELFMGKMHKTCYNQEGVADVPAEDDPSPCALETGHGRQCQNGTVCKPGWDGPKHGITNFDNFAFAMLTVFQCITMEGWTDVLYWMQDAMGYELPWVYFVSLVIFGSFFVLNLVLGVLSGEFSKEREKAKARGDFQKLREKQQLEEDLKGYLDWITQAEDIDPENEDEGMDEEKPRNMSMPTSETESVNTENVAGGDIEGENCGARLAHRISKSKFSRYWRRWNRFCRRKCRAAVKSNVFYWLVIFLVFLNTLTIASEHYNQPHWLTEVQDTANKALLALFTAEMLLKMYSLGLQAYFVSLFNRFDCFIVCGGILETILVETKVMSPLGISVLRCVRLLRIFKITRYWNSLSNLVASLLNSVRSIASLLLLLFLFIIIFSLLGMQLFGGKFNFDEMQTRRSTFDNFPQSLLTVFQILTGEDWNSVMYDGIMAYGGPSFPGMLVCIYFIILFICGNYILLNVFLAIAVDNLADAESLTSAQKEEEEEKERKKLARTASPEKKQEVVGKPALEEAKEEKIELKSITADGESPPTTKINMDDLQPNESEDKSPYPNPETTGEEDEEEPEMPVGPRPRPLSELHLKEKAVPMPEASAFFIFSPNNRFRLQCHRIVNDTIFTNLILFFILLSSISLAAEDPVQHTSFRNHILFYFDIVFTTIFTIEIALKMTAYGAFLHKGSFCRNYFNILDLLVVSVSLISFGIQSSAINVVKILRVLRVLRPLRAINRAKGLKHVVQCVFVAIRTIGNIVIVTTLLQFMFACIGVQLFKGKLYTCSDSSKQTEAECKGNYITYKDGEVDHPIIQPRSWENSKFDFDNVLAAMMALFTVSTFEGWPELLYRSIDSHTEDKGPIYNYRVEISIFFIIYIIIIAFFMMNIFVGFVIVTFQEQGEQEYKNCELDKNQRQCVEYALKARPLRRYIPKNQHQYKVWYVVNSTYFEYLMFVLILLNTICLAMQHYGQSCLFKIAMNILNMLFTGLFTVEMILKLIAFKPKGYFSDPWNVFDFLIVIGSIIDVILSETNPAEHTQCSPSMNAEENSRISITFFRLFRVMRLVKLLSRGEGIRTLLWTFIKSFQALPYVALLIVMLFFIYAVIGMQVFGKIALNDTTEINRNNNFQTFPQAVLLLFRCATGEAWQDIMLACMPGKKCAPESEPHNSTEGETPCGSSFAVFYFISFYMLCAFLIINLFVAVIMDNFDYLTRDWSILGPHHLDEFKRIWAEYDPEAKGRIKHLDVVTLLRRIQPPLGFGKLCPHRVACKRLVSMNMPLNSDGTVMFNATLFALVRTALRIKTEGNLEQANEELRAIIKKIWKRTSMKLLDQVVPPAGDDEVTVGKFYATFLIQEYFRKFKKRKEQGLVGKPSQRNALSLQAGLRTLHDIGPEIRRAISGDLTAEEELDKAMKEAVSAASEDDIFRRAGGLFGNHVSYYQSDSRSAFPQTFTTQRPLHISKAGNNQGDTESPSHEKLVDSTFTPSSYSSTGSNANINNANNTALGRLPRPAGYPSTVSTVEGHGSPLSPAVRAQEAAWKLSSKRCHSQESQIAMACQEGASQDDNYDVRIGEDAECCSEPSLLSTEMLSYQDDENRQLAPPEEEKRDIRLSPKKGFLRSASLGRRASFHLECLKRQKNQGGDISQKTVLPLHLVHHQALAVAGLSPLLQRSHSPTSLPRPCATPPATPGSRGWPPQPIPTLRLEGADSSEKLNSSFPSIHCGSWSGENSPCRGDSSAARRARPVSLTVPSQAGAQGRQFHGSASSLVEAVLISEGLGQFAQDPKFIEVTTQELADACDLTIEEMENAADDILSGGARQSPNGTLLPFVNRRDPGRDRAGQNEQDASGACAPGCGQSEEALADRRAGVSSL

Take `COC(=O)C1=C(C)NC(C)=C(C(=O)OCCC(C)c2ccccc2)C1c1cccc([N+](=O)[O-])c1` (stereo unspecified): the pIC50 in test [1] was 7.96; in test [2], 8.22.
`CCOC(=O)C1=C(C)NC(C)=C(C(=O)OCC)C1(C)c1ccccc1`: the pIC50 in test [1] is 5.67; in test [2], 6.20.
Turning to `CCOC(=O)C1=C(C)NC(C)=C(C(C)=O)C1c1ccc2ccccc2c1` (stereo unspecified), the pIC50 in test [1] is 5.64; in test [2], 5.65.
The corresponding values for `C#CCCOC(=O)C1=C(C)NC(C)=C(C(=O)OC)C1c1cccc([N+](=O)[O-])c1` (stereo unspecified) are 7.46 and 7.51.
The like results for `COC(=O)C1=C(C)NC(C)=C(C(=O)OCCCOc2ccccc2)C1c1cccc([N+](=O)[O-])c1` (stereo unspecified) were, in that order, 7.96 and 8.05.
The like results for `COC(=O)C1=C(C)NC(C)=C(C(=O)OC2Cc3ccccc3C2)C1c1cccc([N+](=O)[O-])c1` (stereo unspecified) were, in that order, 7.37 and 7.14.
As to `COC(=O)C1=C(C)NC(C)=C(C(=O)OCc2ccc3c(c2)OCO3)C1c1cccc([N+](=O)[O-])c1` (stereo unspecified), the pIC50 in test [1] was 7.66; in test [2], 7.89.
The corresponding values for `C=C(C)CCOC(=O)C1=C(C)NC(C)=C(C(=O)OC)C1c1cccc([N+](=O)[O-])c1` (stereo unspecified) are 7.33 and 7.64.
For `C=CCOC(=O)C1=C(C)NC(C)=C(C(=O)OC)C1c1cccc([N+](=O)[O-])c1` (stereo unspecified), the pIC50 in test [1] and in test [2] was 7.82 each time.
Consider `COC(=O)C1=C(C)NC(C)=C(C(=O)OCc2cccc(F)c2)C1c1cccc([N+](=O)[O-])c1` (stereo unspecified), for which the pIC50 was 7.55 in test [1] and 7.66 in test [2].
The like results for `COC(=O)C1=C(C)NC(C)=C(C(=O)O)C1c1cccc([N+](=O)[O-])c1` (stereo unspecified) were, in that order, 6.03 and 6.05.
The like results for `COC(=O)C1=C(C)NC(C)=C(C(=O)OCCCCc2ccc(OC)cc2)C1c1cccc([N+](=O)[O-])c1` (stereo unspecified) were, in that order, 7.42 and 7.77.
The like results for `COC(=O)C1=C(C)NC(C)=C(C(=O)OCCC#N)[C@H]1c1cccc([N+](=O)[O-])c1` were, in that order, 6.23 and 6.84.
For `COC(=O)C1=C(C)NC(C)=C(C(=O)OCC(C)[N+](=O)[O-])C1c1cccc([N+](=O)[O-])c1` (stereo unspecified), the figures for the pIC50 in test [1] and in test [2] were 6.95 and 6.97, respectively.
The like results for `COC(=O)C1=C(C)NC(C)=C(C(=O)OCc2ccccc2)C1c1cccc([N+](=O)[O-])c1` (stereo unspecified) were, in that order, 7.82 and 7.60.
The like results for `C=C(C)C(=O)OCCOC(=O)C1=C(C)NC(C)=C(C(=O)OCC)C1c1cccc([N+](=O)[O-])c1` (stereo unspecified) were, in that order, 8.00 and 8.00.
The like results for `COC(=O)C1=C(C)N=C(C)/C(=C(/O)OC)C1(C)c1ccccc1` (stereo unspecified) were, in that order, 5.64 and 5.83.
In the case of `CCOC(=O)C1=C(C)NC(C)=C(C(=O)OCCC#N)[C@@H]1c1cccc([N+](=O)[O-])c1`, the pIC50 in test [1] was 6.86; in test [2], 7.30.
The corresponding values for `COC(=O)C1=C(C)NC(C)=C(C(=O)OCc2ccc(F)c(F)c2)C1c1cccc([N+](=O)[O-])c1` (stereo unspecified) are 7.70 and 8.15.
The corresponding values for `COC(=O)C1=C(C)NC(C)=C(C(=O)OCc2ccc(OC)cc2)C1c1cccc([N+](=O)[O-])c1` (stereo unspecified) are 7.10 and 7.29.
Turning to `CCOC(=O)C1=C(C)NC(COC(C)=O)=C(C(=O)OCC)C1c1cccc([N+](=O)[O-])c1` (stereo unspecified), the pIC50 in test [1] was 7.43; in test [2], 8.00.
The corresponding values for `COC(=O)C1=C(C)NC(C)=C(C(=O)OCc2cc([N+](=O)[O-])cc([N+](=O)[O-])c2)C1c1cccc([N+](=O)[O-])c1` (stereo unspecified) are 7.40 and 7.26.
The like results for `COC(=O)C1=C(C)NC(C)=C(C(=O)OCCc2ccc(Cl)cc2)C1c1cccc([N+](=O)[O-])c1` (stereo unspecified) were, in that order, 7.41 and 8.10.
The corresponding values for `CCOC(=O)C1=C(C)NC(C)=C(C(=O)OCCOC)C1c1cccc([N+](=O)[O-])c1` (stereo unspecified) are 7.09 and 7.80.
Turning to `COC(=O)C1=C(C)NC(C)=C(C(=O)OC/C=C/c2ccccc2)C1c1cccc([N+](=O)[O-])c1` (stereo unspecified) [PRANIDIPINE], the pIC50 in test [1] and in test [2] was 7.43 each time.
In the case of `CCOC(=O)C1=C(C)NC(CO)=C(C(=O)OCC)C1c1cccc([N+](=O)[O-])c1` (stereo unspecified), the values for the pIC50 in test [1] and in test [2] were 7.35 and 7.31, respectively.
The like results for `CCOC(=O)C1=C(C)NC(COC)=C(C(=O)OC)C1c1ccccc1[N+](=O)[O-]` (stereo unspecified) were, in that order, 6.10 and 5.75.
The like results for `CCOC(=O)C1=C(C)NC(CCl)=C(C(=O)OCC)C1c1cccc([N+](=O)[O-])c1` (stereo unspecified) were, in that order, 7.28 and 8.00.
In the case of `CCOC(=O)C1=C(C)NC(/C=C/C#N)=C(C(=O)OCC)C1c1cccc([N+](=O)[O-])c1` (stereo unspecified), the values for the pIC50 in test [1] and in test [2] were 7.35 and 7.66, respectively.
The corresponding values for `COC(=O)C1=C(C)NC(C)=C(C(=O)OC2C=CCCC2)C1c1cccc([N+](=O)[O-])c1` (stereo unspecified) are 8.00 and 8.00.
The corresponding values for `COC(=O)C1=C(C)NC(C)=C(C(=O)OCc2cccs2)C1c1cccc([N+](=O)[O-])c1` (stereo unspecified) are 7.64 and 7.51.
The corresponding values for `CCOC(=O)C1=C(C)NC(/C=C/c2ccc([N+](=O)[O-])cc2)=C(C(=O)OCC)C1c1cccc([N+](=O)[O-])c1` (stereo unspecified) are 5.69 and 5.71.
On to `CCOC(=O)C1=C(C)NC(C)=C(C(=O)OCc2ccc([N+](=O)[O-])cc2)C1c1cccc([N+](=O)[O-])c1` (stereo unspecified), for which the pIC50 in test [1] was 6.85; in test [2], 6.89.
The like results for `CCCCC1=C(C(=O)OCC)C(c2cccc([N+](=O)[O-])c2)C(C(=O)OCC)=C(C)N1` (stereo unspecified) were, in that order, 7.70 and 7.70.
The like results for `COC(=O)C1=C(C)NC(C)=C(C(=O)OCC(F)(F)F)C1c1cccc([N+](=O)[O-])c1` (stereo unspecified) were, in that order, 7.68 and 7.80.
The like results for `CCOC(=O)C1=C(C)NC(C)=C(C(=O)OCC)C1c1ccc(F)cc1F` were, in that order, 7.24 and 7.70.
With `C=CCOC(=O)C1=C(C)NC(C)=C(C(=O)OCC)C1c1cccc([N+](=O)[O-])c1` (stereo unspecified), the results for the pIC50 in test [1] and in test [2] were 7.82 and 7.60, respectively.
The corresponding values for `CCOC(=O)C1=C(C)NC(C)=C(C(=O)OCC)C1c1ccccc1SC` are 7.82 and 8.10.
The like results for `CCOC(=O)C1=C(C)OC(C)=C(C(=O)OCC)C1c1cccc([N+](=O)[O-])c1` were, in that order, 5.72 and < 5.40.
The like results for `C=CCOC(=O)C1=C(C)NC(C)=C(C(=O)OC)C1c1ccccc1[N+](=O)[O-]` (stereo unspecified) were, in that order, 8.00 and 8.10.
For the compound `COC(=O)C1=C(C)NC(C)=C(C(=O)OCCC(c2ccccc2)c2ccccc2)C1c1cccc([N+](=O)[O-])c1` (stereo unspecified), the pIC50 in test [1] is 6.57; in test [2] it was 7.00.
In the case of `COC(=O)C1=C(C)NC(C)=C(C(=O)OCc2ccco2)C1c1cccc([N+](=O)[O-])c1` (stereo unspecified), the pIC50 in test [1] is 7.82; in test [2], 7.70.
The like results for `CCOC(=O)C1=C(C)NC2=C(C(=O)OC2)C1c1cccc([N+](=O)[O-])c1` (stereo unspecified) were, in that order, < 5.40 and < 5.40.
The like results for `CCOC(=O)C1=C(C)NC(C=CC(=O)OC)=C(C(=O)OCC)C1c1cccc([N+](=O)[O-])c1` (mixture of isomers) were, in that order, 6.67 and 6.50.
The corresponding values for `CCOC(=O)C1=C(C)NC(COC)=C(C(=O)OC)C1c1cccc([N+](=O)[O-])c1` (stereo unspecified) are 7.02 and 7.85.
As for `COC(=O)C1=C(C)NC(C)=C(C(=O)OCCCCc2ccccc2)C1c1cccc([N+](=O)[O-])c1` (stereo unspecified), the figures for the pIC50 in test [1] and in test [2] were 7.42 and 8.00, respectively.
For `COC(=O)C1=C(C)NC(C)=C(C(=O)OCc2c(Cl)cc(Cl)cc2Cl)C1c1cccc([N+](=O)[O-])c1` (stereo unspecified), the pIC50 in test [1] was 7.47; in test [2], 8.00.
The corresponding values for `CC1=C(C#N)C(c2cccc(F)c2F)C(C#N)=C(C)N1` are 5.94 and 5.79.
The like results for `CCOC(=O)C1=C(C)NC(C)=C(C(=O)OCC)C1c1cccc(F)c1F` were, in that order, 8.00 and 7.82.
In the case of `CCOC(=O)C1=C(C)NC(CN2CCN(c3ccccc3)CC2)=C(C(=O)OCC)C1c1cccc([N+](=O)[O-])c1` (stereo unspecified), the results for the pIC50 in test [1] and in test [2] were 6.21 and 6.20, respectively.
Turning to `COC(=O)C1=C(C)NC(C)=C(C(=O)OCc2ccc(OC)c(OC)c2)C1c1cccc([N+](=O)[O-])c1` (stereo unspecified), the pIC50 in test [1] is 6.93; in test [2], 6.95.
The like results for `COC(=O)C1=C(C)NC(C)=C(C(=O)OCC2CC2)C1c1cccc([N+](=O)[O-])c1` (stereo unspecified) were, in that order, 7.68 and 7.55.
The corresponding values for `C=CCOC(=O)C1=C(C)NC(C)=C(C(=O)OCC)C1c1ccc2ccccc2c1` (stereo unspecified) are 5.67 and 5.88.
The like results for `CCOC(=O)C1=C(C)NC(C(OCC)OCC)=C(C(=O)OCC)C1c1cccc([N+](=O)[O-])c1` (stereo unspecified) were, in that order, 6.21 and 6.34.
In the case of `COC(=O)C1=C(C)NC(C)=C(C(=O)OC)C1c1ccccc1SC`, the pIC50 is 7.46 in test [1] and 8.10 in test [2].
As for `COC(=O)C1=C(C)NC(C)=C(C(=O)OCc2ccc(-c3ccccc3)cc2)C1c1cccc([N+](=O)[O-])c1` (stereo unspecified), the pIC50 in test [1] was 7.13; in test [2] it was 7.16.
The like results for `CCOC(=O)C1=C(C)NC(C)=C(C(=O)OC=O)C1c1cccc([N+](=O)[O-])c1` (stereo unspecified) were, in that order, 4.86 and 4.48.
The like results for `COC(=O)C1=C(C)NC(C)=C(C(=O)OCCNC(=O)C(F)(F)F)C1c1cccc([N+](=O)[O-])c1` (stereo unspecified) were, in that order, 6.26 and 6.39.
